pKi: −log10 of the molar value.
Columns and labels:
[1] = Apparent Ki value for the inhibition of human thymidylate synthase in the presence of variable conc. of N5,10-CH2-H4PteGlu; Ki/Km
In short: (§1)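 HeLa-S3 TS purified on methotrexate–Sephadex. Tritium release from [5-3H]dUMP with dUMP fixed at 100 μM and CH2-H4PteGlu varied, in 150 mM Tris-HCl pH 7.5 with DTT, NaF, formaldehyde, BSA and sucrose. Reactions ran at 37 °C for 60 min, were stopped with TCA, treated with charcoal, and the supernatant counted. Apparent Ki from replots of double-reciprocal slopes (competitive) or intercepts (noncompetitive) against inhibitor concentration.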

Thymidylate synthase [2] = target: T1, Thymidylate synthase (Homo sapiens, UniProt P04818); test: Inhibitory activity against human thymidylate synthase with variable concentration of dUMP and fixed N5,10-CH2-H4PteGlu (200 uM)
Thymidylate synthase [3] = target: T1, Thymidylate synthase; test: Inhibitory activity against human thymidylate synthase with variable concentration of N5, 10-CH2-H4PteGlu and fixed dUMP (100 uM); in short: as §1
[4] = Apparent Ki value for the inhibition of human thymidylate synthase in the presence of variable conc. of dUMP; Ki/Km
[5] = Apparent Ki value for the inhibition of human thymidylate synthase in the presence of variable conc. of N5,10-CH2-H4PteGlu
In short: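 Thymidylate synthase purified from HeLa-S3 cells by methotrexate–Sephadex chromatography. Tritium-release assay, 37 °C for 60 min, at pH 7.5 (Tris-HCl) with DTT, NaF, formaldehyde, BSA and sucrose. dUMP (with [5-3H]dUMP, 10:1) fixed at 100 μM; CH2-H4PteGlu varied. Inhibitor tested at several concentrations. Lineweaver–Burk plots; slopes (competitive) or intercepts (noncompetitive) replotted against inhibitor concentration.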

[6] = Apparent Ki value for the inhibition of human thymidylate synthase in the presence of variable conc. of dUMP
In short: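 Enzyme is HeLa-S3 thymidylate synthase, purified on methotrexate–Sephadex. Tritium release from [5-3H]dUMP (10:1 with dUMP), with dUMP varied and CH2-H4PteGlu fixed at 200 μM. Tris-HCl pH 7.5 buffer with DTT, NaF, formaldehyde, BSA and sucrose; 37 °C, 60 min. Inhibitor at several concentrations; double-reciprocal slopes or intercepts replotted against inhibitor concentration.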

Thymidylate synthase [7] = target: T1, Thymidylate synthase; test: Km of dUMP for human thymidylate synthase with variable concentration of dUMP and fixed N5,10-CH2-H4PteGlu (200 uM)

T1 sequence (P04818 whole entry): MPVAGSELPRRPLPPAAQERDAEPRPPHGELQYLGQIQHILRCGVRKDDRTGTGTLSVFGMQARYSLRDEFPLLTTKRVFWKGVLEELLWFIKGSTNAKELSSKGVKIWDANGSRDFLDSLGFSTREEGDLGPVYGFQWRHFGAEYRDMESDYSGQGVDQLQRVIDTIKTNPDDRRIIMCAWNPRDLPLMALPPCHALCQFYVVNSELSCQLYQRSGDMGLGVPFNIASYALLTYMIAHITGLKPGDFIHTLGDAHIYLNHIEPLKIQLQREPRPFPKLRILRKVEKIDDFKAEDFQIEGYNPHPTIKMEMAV

| Structure (SMILES) | Ratio [1] | pKi (Thymidylate synthase [2]) | pKi (Thymidylate synthase [3]) | Ratio [4] | Ratio [5] | Ratio [6] | Km (Thymidylate synthase [7]) |
| --- | --- | --- | --- | --- | --- | --- | --- |
| Nc1nc2c(c(=O)[nH]1)N(Cc1cn([C@H]3C[C@H](O)[C@@H](CO)O3)c(=O)[nH]c1=O)C(CNc1ccc(C(=O)NC(CCC(=O)O)C(=O)O)cc1)CC2 (some centres not stated) | 4.8 | 3.82 | 3.62 | 50 |  |  |  |
| Nc1nc2c(c(=O)[nH]1)N(Cc1cn([C@H]3C[C@H](O)[C@@H](COP(O)O)O3)c(=O)[nH]c1=O)C(CNc1ccc(C(=O)NC(CCC(=O)O)C(=O)O)cc1)CC2 (some centres not stated) |  | 7.24 | 6.60 |  | 0.005 | 0.02 |  |
| O=c1ccn([C@H]2C[C@H](O)[C@@H](COP(=O)(O)O)O2)c(=O)[nH]1 [DEOXYURIDINE MONOPHOSPHATE] |  |  |  |  |  |  | 3 µM |
| COP(=O)(O)OC[C@H]1O[C@@H](n2cc(CN3c4c(nc(N)[nH]c4=O)CCC3CNc3ccc(C(=O)NC(CCC(=O)O)C(=O)O)cc3)c(=O)[nH]c2=O)C[C@@H]1O (some centres not stated) | 14 | 3.92 | 3.15 | 40 |  |  |  |
| CCOC(=O)CCC(NC(=O)c1ccc(N(CC2CCc3nc(N)nc(O)c3N2)N=O)cc1)C(=O)OCC (configuration not stated) |  |  |  |  | 3 | 80 |  |
| CCOC(=O)CCC(NC(=O)c1ccc(N(CC2CCc3nc(N)[nH]c(=O)c3N2)N=O)cc1)C(=O)OCC (configuration not stated) |  | 3.62 | 3.82 |  |  |  |  |

From ChEMBL document CHEMBL1122546, “A potent multisubstrate analogue inhibitor of human thymidylate synthetase” (J Med Chem, 1984)
